Screens (PubChem)
Only some compounds are listed: those with a hit (about 2.3% of all), similar ones and a draw of the others.
TRPC4 potent: allosterically enhances the mouse TRPC4 cation channel; HEK293 TRPC4beta/mu-opioid, DAMGO EC20, Fluo-4 Ca2+ flux; hits give high values; AID 2227; B-score at 10 µM; 310,000 tested, 0.42% active; Q9QUQ5;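 active means B-score of calcium response area above 5 SD of library B-scores, with initial fluorescence ratio within 5 SD of library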;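 further: B-score of integrated fluorescence ratio over time as area under calcium response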
TRPC6 act: mouse TRPC6 channel activation; Q61143; HEK293-TRPC6 membrane potential dye fluorescence; hits give high values; B-score at 10 µM; 310,000 tested, 0.13% active; AID 2550;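 active means B-score of the integrated fluorescence ratio above library mean plus 3 SD, and starting fluorescence ratio within library mean plus 5 SD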;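 further: higher score means more depolarization so channel activation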
Target sequence (Q61143 whole entry, looked up): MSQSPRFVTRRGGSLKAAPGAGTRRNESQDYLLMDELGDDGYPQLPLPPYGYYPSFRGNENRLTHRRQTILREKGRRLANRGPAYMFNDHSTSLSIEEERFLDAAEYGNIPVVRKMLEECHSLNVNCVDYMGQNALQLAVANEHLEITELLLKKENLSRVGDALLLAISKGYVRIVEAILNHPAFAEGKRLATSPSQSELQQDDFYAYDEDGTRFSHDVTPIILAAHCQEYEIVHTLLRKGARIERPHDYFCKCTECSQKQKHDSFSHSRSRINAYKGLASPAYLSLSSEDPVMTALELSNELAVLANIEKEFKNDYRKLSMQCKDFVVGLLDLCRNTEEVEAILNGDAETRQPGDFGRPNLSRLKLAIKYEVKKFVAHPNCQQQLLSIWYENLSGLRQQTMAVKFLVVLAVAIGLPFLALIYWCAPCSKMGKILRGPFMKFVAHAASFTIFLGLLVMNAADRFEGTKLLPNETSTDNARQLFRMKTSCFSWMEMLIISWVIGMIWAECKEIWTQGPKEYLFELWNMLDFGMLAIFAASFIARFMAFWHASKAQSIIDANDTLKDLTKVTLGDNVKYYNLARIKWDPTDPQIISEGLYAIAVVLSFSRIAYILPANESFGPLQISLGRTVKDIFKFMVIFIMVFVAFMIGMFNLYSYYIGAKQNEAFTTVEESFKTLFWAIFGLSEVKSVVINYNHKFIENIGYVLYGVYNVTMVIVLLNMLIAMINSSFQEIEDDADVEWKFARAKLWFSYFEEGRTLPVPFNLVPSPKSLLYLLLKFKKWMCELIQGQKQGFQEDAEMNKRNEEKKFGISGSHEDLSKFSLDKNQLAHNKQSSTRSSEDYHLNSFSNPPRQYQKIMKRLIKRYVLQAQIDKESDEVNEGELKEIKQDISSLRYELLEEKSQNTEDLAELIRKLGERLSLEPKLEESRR
TRPC4 block: blocks the mouse TRPC4 cation channel; HEK293 TRPC4beta/mu-opioid, DAMGO-evoked Fluo4 calcium flux; hits give low values; AID 2247; 300,000 tested, 0.39% active; B-score at 10 µM; Q9QUQ5;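 active means B-score over 3 SD under the library average, no early fluorescence shift, positive overall ratio signal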
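Assay system: HEK293 cells with stable TRPC4beta plus mu-opioid receptor expression; Probe or stimulus: DAMGO in two steps, submaximal then maximal; Dosing: single-point compound dosing; Measured by: Fluo4 calcium-dye fluorescence, kinetic read; Read-out basis: B score from integrated Fluo4 fluorescence ratio.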
TRPC4 agonist: activators of mouse TRPC4 channel; 310,000 tested, 0.49% active; B-score at 10 µM; HEK293 TRPC4beta/mu-opioid, Fluo4 calcium fluorescence; hits give high values; AID 2237; Q9QUQ5;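 active means B-score above 5 SD of library B-scores, and initial fluorescence ratio not above library mean plus 5 SD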;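 further: positive B-score marks a calcium rise read as TRPC4 activation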
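system = HEK293 cells stably co-expressing mouse TRPC4beta and mu-opioid receptor | schedule = Fluo4 dye loading 45 min at room temperature, 110 s recording | measure = B-scored integrated calcium fluorescence ratio | signal = Fluo4 calcium-sensitive dye fluorescence, kinetic, 1 Hz baseline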
TRPC6 inhibitor: mouse TRPC6 channel inhibition; HEK293-TRPC6, membrane potential dye, ACh-evoked depolarization; hits give low values; B-score at 10 µM; 310,000 tested, 1.1% active; AID 2553;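 active means B-score under library mean minus 3 SD, initial fluorescence not abnormally high, positive integrated signal ratio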;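 further: B-score derived from integrated fluorescence ratio over the kinetic read; more negative B-score means stronger inhibition of depolarization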
Active calls of the source: *; i = inactive.

SMILES	TRPC4 potent	TRPC6 act	TRPC4 block	TRPC4 agonist	TRPC6 inhibitor
COc1ccccc1NC(=O)c1cnc(SCC(=O)NCC2CCCO2)n(C)c1=O (stereo not given)	i	i	i	i	i
O=C(Nc1ccccc1Oc1cccnc1)C1CCCN(Cc2ccccc2O)C1 (stereo not given)	i	i	i	i	i
O=C(c1cccc(F)c1)N1CCN(C2CCCCC2)CC1	i	i	i	i	i
CCCN1CCC(NC(=O)Cc2ccc(C)cc2)CC1	10*	i	i	62*	i
CC(C)Cc1ccc(C(C)C(N)=NCCc2ccccc2)cc1 (stereo not given)	10*	i	i	i	i
Cc1cc(CN2CCCC(C(=O)Nc3ccc(-c4nc5ccccc5[nH]4)cc3)C2)n[nH]1 (stereo not given)	i	i	-5*	i	i
COc1ccc(CN2C(=O)c3ccccc3C(/C=N\OCc3ccc(C)cc3)C2=O)cc1 (stereo not given)	i	i	i	i	i
COc1cc(C(=O)NCC(c2ccco2)N2CCc3ccccc3C2)cc(OC)c1OC (stereo not given)	i	i	i	i	i
Cc1cccc(C(=O)N2CCC(=O)N(C(COCc3cccc(Cl)c3)Cc3ccccc3)CC2)c1 (stereo not given)	i	i	i	45*	i
COCCn1nnnc1C(c1cccc(OC)c1OC)N1CCN(C2CCCCC2)CC1 (stereo not given)	i	i	-6*	i	i
O=C(C1CCN(CC2CC=CCC2)CC1)N(CCc1ccccc1)Cc1ccccc1 (stereo not given)	i	i	-5*	i	i
O=C(NCCc1ccco1)C(=O)NCC1CCCN1S(=O)(=O)c1ccccc1 (stereo not given)	i	i	i	i	i
Cc1cc(NC(=O)CN2CCc3ccccc3C2)nc2c1c(=O)oc1ccccc12	i	i	i	98*	i
COc1ccc(-n2c(-c3ccc(Br)cc3)c[n+]3c2CCCCC3)cc1	i	i	-6*	i	i
C=CCOc1ccc(/C=C2\SC(=S)N(NS(=O)(=O)c3ccccc3)C2=O)cc1	i	i	i	i	i
Cc1cc(C)cc(NC(=O)CSc2nnc(-c3cc(C)[nH]n3)n2N)c1	i	i	i	i	i
Cc1ccc(NC(=O)Cn2nnc(C(=O)NCc3ccc(Cl)cc3)c2N)cc1F	i	i	i	i	i
CCN(CC)CCCN(C(=O)c1cccs1)c1nc(-c2ccc(OC)cc2)cs1	i	i	i	i	i
OCc1cn(-c2ccccc2)nc1-c1ccc(-c2nn(-c3ccccc3)cc2CO)cc1	i	i	i	i	i
Cc1ccc(NCc2nnc(SCC(=O)Nc3ccccc3)n2CC2CCCO2)c(C)c1 (stereo not given)	i	i	i	i	i
CCOC(=O)CNC1CC(=O)N(c2ccc(Br)cc2)C1=O (stereo not given)	i	i	i	i	i
c1ccc(-c2nc(NCc3cccs3)c3ccccc3n2)cc1	i	i	i	i	i
COc1cc(NC(=O)COC(=O)C=C(C)C)c(C)cc1[N+](=O)[O-]	i	i	i	i	i
CCN(CC)CCn1c(NS(=O)(=O)c2ccc(Cl)cc2)nc2ccccc21	i	i	i	65*	i
COc1ccc(C(C(=O)NCc2ccccc2)N(C(=O)c2snc(C(N)=O)c2N)c2ccccc2OC)cc1 (stereo not given)	i	i	i	i	i
CN(C)C(CNC(=O)c1cc(Br)ccc1Cl)c1ccco1 (stereo not given)	i	i	i	i	i
CC(=O)CC(=O)NC(=NC1CCCCC1)Nc1nc(C)cc(C)n1	i	i	i	i	i
COc1ccc(CSC2=NCCN2)cc1Cl	10*	i	i	i	i
Cc1cc(C)c2c(=O)n(CC(=O)Nc3cccc(Cl)c3C)sc2n1	16*	i	i	i	i
